SKKanGAS inh = SKKanGAS growth inhibition. S. pyogenes SKKanGAS, kanamycin growth, BacTiter-Glo, 6 h. inhibition, % at 7.5 µM. 300,000 compounds, 1.3% hits. AID 1662;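 active = mean replicate score, as percent of positive control median, at least 50; inconclusive = mean below 50 but one replicate at or above 50; inactive = mean and every replicate below 50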;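 also: strain carries kanamycin resistance gene driven by streptokinase promoter and grows in 40 µg/ml kanamycin; loss of luminescence reflects streptokinase promoter inhibition or plain growth inhibition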
CSC inhib = cancer stem cell inhibition; cancer stem cell-like cells viability, luminescence; inhibition, % at 7.5 µM; 300,000 compounds, 1.1% hits; in the data active = inhibition above about 75%; inconclusive = no clear call, values can overlap the other calls; tested in HMLE shEcad cells
T cruzi inh = T. cruzi replication inhibition. T. cruzi beta-gal in NIH3T3, luminescence, 90 h. inhibition, % (concentration not given with the values). 300,000 compounds, 1.4% hits. AID 1885;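 active = mean inhibition across valid replicates above about 55%, limit read from the data; inconclusive = mean below that limit but half or more replicates reach it; inactive = mean below it, under half of replicates reach it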;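 also: signal also drops with host cell toxicity which is not excluded here; higher percent means less beta-gal luminescence so fewer parasites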
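Material: NIH/3T3 host cells with β-galactosidase reporter T. cruzi; Input: 5,000 host fibroblasts per well; Medium: DMEM, 2% fetal bovine serum; Compound: 50 nL DMSO compound solution per well; Schedule: 3 h host attachment, then at least 90 h co-culture; Detection: luminescent β-galactosidase signal after 60 min lysis.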
Mdm2-MdmX inh = disrupts the human Mdm2-MdmX interaction; SaOS-2 split-luciferase Mdm2/MdmX complementation, luminescence; inhibition, % at 8 µM; O15151+Q00987; AID 485346; 330,000 compounds, 3% hits;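 active = inhibition of at least 50% at 8 µM in the primary screen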
Target sequence (O15151 whole entry, looked up): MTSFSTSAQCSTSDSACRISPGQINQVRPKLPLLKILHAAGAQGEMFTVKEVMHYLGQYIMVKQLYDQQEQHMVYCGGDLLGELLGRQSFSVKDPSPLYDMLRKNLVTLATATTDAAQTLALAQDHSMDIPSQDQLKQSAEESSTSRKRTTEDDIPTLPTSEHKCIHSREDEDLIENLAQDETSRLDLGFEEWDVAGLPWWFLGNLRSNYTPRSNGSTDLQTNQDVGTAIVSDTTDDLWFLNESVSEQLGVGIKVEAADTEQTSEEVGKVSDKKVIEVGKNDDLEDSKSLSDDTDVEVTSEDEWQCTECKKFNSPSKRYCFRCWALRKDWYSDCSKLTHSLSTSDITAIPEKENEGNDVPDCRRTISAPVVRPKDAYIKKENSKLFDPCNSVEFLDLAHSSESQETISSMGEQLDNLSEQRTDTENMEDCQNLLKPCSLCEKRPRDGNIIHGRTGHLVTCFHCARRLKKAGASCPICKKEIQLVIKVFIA
Target sequence (Q00987 whole entry, looked up): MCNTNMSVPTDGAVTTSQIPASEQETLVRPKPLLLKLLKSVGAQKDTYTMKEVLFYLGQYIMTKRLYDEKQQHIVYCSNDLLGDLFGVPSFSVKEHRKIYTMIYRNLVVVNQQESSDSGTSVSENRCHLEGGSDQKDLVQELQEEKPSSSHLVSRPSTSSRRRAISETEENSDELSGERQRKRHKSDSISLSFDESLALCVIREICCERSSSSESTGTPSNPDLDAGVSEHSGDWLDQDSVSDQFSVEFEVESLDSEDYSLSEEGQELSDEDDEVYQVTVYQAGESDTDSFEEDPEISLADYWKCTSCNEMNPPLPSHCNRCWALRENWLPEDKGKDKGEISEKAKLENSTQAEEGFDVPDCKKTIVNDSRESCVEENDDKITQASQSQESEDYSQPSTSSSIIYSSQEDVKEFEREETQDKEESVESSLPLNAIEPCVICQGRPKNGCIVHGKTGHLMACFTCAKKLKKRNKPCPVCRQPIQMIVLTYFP
Lmaj promast = Leishmania major promastigote growth inhibition; Leishmania major promastigotes, resazurin fluorescence viability; inhibition, % at 10 µM; 200,000 compounds, 9% hits; AID 1063; in the data active = inhibition above about 50%;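 also: promastigotes grown with compound for 44 hours at 28 °C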
Beta apoptosis = beta cell apoptosis inhibition; 300,000 compounds, 0.8% hits; AID 435005; protection from apoptosis, % (no concentration beside the values); INS-1E cytokine-induced death, ATP luminescence, 48 h; percent of positive-control rescue, neutral wells zero;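 active = Every replicate reaches about 75%, or at least half do and their mean reaches it too, limit read from the data; inconclusive = At least half of replicates reach the limit but their mean does not; inactive = Under half of replicates reach the limit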;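 also: higher means more ATP so stronger rescue from cytokine killing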
Of the large screens only hits and unclear results are named; the others gave an inactive call. An excerpt weighted towards active compounds, which were near 9.4% of everything screened.

CCc1ccc(OCC(=O)N/N=C(\C)c2ccccc2OC(F)F)cc1	none (no result: CSC inhib, Beta apoptosis)
O=C(COC(=O)c1ccc(-n2cnnn2)cc1)Nc1cc(Cl)ccc1F	none (no result: SKKanGAS inh, CSC inhib, T cruzi inh, Lmaj promast)
Cc1cccc(NC(=O)Nc2ccc3c(c2)CCC3)c1	none (no result: Lmaj promast)
Cc1cccc(C)c1OCCSc1nc2ccccc2n1CC(=O)O	none (no result: Lmaj promast, Beta apoptosis)
CCSC1=C(C#N)C(c2ccccc2Cl)C(C(=O)c2cccs2)C(O)(C(F)(F)F)N1 (stereo not given)	none
COc1ccc(CCNC(=O)CCn2c(=O)c3cccn3c3ccc(F)cc32)c(OC)c1OC	none (no result: Lmaj promast)
COc1ccc(NC(=O)c2ccc3c(c2)NC(=O)CS3)cc1	none (no result: SKKanGAS inh, CSC inhib, T cruzi inh, Lmaj promast)
O=C(NCc1ccc(F)cc1)c1ccc(S(=O)(=O)Nc2cccc(C(F)(F)F)c2)cc1	Lmaj promast 66
Cc1ccc(NC(=O)/C(C#N)=C(\N)C(Cl)(Cl)Cl)nc1	Lmaj promast 100
CCOC(=O)c1ccc(-c2c(C)cc3oc(=O)cc(-c4ccccc4)c3c2C)cc1	none (no result: SKKanGAS inh, CSC inhib, T cruzi inh, Lmaj promast, Beta apoptosis)
CCN(CC)CCN1C(=O)c2ccccc2NC1c1ccc(Br)cc1 (stereo not given)	Lmaj promast 97 (no result: Beta apoptosis)
Cc1c(Cl)cccc1NC(=O)CCN1CCN(C)CC1	none (no result: Lmaj promast)
CSc1ncccc1C(=O)OCC(=O)N(C)c1c(N)n(Cc2ccccc2)c(=O)[nH]c1=O	none (no result: Lmaj promast)
O=C(Nc1ccc(Cl)c(Cl)c1)N1CCSC1c1ccco1 (stereo not given)	Beta apoptosis 103
O=C(NNC(=S)NC(=O)c1sc2ccccc2c1Cl)c1ccc(Cl)cc1	SKKanGAS inh 96
COc1ccccc1C(=O)NNC(=S)NC(=O)c1ccco1	SKKanGAS inh 65, Beta apoptosis 84 (no result: CSC inhib)
CCC(C)NCCCCOc1ccc(Br)cc1 (stereo not given)	Lmaj promast 94 (no result: Beta apoptosis)
COc1cc(COCC(O)CN2CCN(Cc3ccccc3)CC2)cc(OC)c1OC (stereo not given)	Lmaj promast 88.4
O=c1cc(O)nc(-c2ccc(Cl)cc2)s1	none
O=C(CCN1N=C(c2ccccc2)CCC1=O)NCC1CCCO1 (stereo not given)	none (no result: Lmaj promast)
Cc1nn(-c2ccccc2)c(C)c1/C=C/C(=O)OC(C)C(=O)Nc1ncc(Cl)cc1Cl (stereo not given)	none
CC(C)CCNC(=O)NC(=O)COC(=O)/C=C/c1cc(Br)ccc1F	none
Cc1ccc(-c2nnc(N3CCC(C)CC3)c3ccccc23)cc1C	CSC inhib 96
N#Cc1sc(NCc2ccccn2)nc1Cl	none (no result: Lmaj promast)
COCCNC(=O)c1cnn2c(C(F)F)cc(-c3ccc(C)cc3)nc12	none
CCC(c1nnc(SCC(=O)Nc2cc(Cl)ccc2C#N)n1C1CCCCC1)N(C)C (stereo not given)	Lmaj promast 76.5
COc1cc(OC)cc(C(=O)N[C@H](C(=O)Nc2nnc(C3CC3)s2)C(C)C)c1	none (no result: CSC inhib)
Cc1sc2c3ccsc3ccc2[n+]1C	none
O=C(Nc1cnn(Cc2ccc(F)cc2)c1)c1cnn2c(C(F)F)cc(-c3ccccc3)nc12	none (no result: Lmaj promast)
Cc1ccc(C(=O)OCC(=O)c2c[nH]c3ccccc23)cc1NC(=O)c1ccco1	Lmaj promast 69.2
CC(C)Oc1ccc(/C=N/NC(=O)C2CCCN2S(=O)(=O)c2ccc(Cl)cc2)cc1 (stereo not given)	Lmaj promast 60 (no result: Beta apoptosis)
CCNC(=O)c1ccc(C2SCC(=O)N2CCc2ccccc2)cc1 (stereo not given)	none
NC(=O)c1cc(S(=O)(=O)N2CCCC2)ccc1OCCOc1ccccc1F	none (no result: SKKanGAS inh, CSC inhib, T cruzi inh, Lmaj promast, Beta apoptosis)
COc1ccc(OCc2nc3ccccc3n2C(C)C)cc1	none
Cc1cccc(-c2nnc(SCC3CNC(=O)O3)n2-c2ccc(Cl)cc2)c1 (stereo not given)	Lmaj promast 96
NC(=O)COC(=O)CNC(=O)c1sc2ccccc2c1Cl	none
Cc1ccccc1S(=O)(=O)c1c(C)cc(C)n(C)c1=O	none
COc1ccc(CN2CCCC(C(=O)c3ccc(Cl)cc3)C2)cc1Cn1cccn1 (stereo not given)	T cruzi inh 64, Lmaj promast 96
Cc1ccc(NC(=O)N(Cc2cccnc2)Cc2ccco2)cc1C	T cruzi inh 67, Lmaj promast 92
O=C(C1=C[C@H](C2CCCCC2)C[C@H](OCCCCO)O1)N1CCN(Cc2ccccc2)CC1	Lmaj promast 59.0 (no result: Beta apoptosis)
Cc1cccc2[nH]c3c(N4CC=C(c5ccc(F)cc5)CC4)ncnc3c12	SKKanGAS inh 82, CSC inhib 78 (no result: Lmaj promast)
Cc1ccc(Cn2c(SCCN3CCCCC3)nc3c2c(=O)[nH]c(=O)n3C)cc1	none
Cc1ccc(C(=O)O)cc1NC(=S)NC(=O)c1ccc([N+](=O)[O-])c(C)c1	none (no result: SKKanGAS inh)
OCC[C@H]1C[C@@H](O)[C@H](O)[C@@]2(CCCO2)O1	none (no result: Lmaj promast)
COc1ccc(C(=O)NCc2ccccc2)cc1S(=O)(=O)N1CCCc2ccccc21	Lmaj promast 61
C=CCNc1nnc(-c2ccncc2)s1	none
CCOC(=O)c1ccc(NC(=O)COc2ccccc2OC)cc1	none
COc1ccc(NC(=O)/C(C#N)=C/c2ccc3c(c2)n(C)c(=O)n3C)cc1	Lmaj promast 57.0
CCOc1cc(CNc2ncc(-c3ccc(OC)cc3)n2C)ccc1O	Lmaj promast 65
COc1ccc(CN2CCN(Cc3csc(C(C)=O)c3)CC2CCO)c(C)c1C (stereo not given)	T cruzi inh 55, Lmaj promast 86
O=C(NCCCn1ccnc1)c1cc(-c2ccc(Br)cc2)on1	Lmaj promast 96
O=C(NNC(=O)c1ccccc1OCc1ccc(F)cc1)c1ccncc1	none (no result: Lmaj promast)
Cc1ccc2c(c1)C(c1ccncc1)=NNC(c1ccc(F)cc1)=N2	none
CC1CCCN(C(=S)Nc2ccc3nc4n(c(=O)c3c2)CCCCC4)C1 (stereo not given)	none
CCOc1ccc(S(N)(=O)=O)cc1-c1nc2c(C(C)(C)C)nn(C)c2c(=O)[nH]1	none (no result: Lmaj promast)
N#CCCN(Cc1cccnc1)C(=O)Nc1ccc(Cl)c(Cl)c1	Lmaj promast 95
N#Cc1ccc(OCC(=O)Nc2ccccc2NS(=O)(=O)c2cccs2)cc1	Lmaj promast 63
CCCC(=O)Nc1ccc(C(=O)NNC(=O)c2cccs2)cc1	none
CCN1CCCC1CNC(=O)c1c(O)c2c([nH]c1=O)CCCC2 (stereo not given)	Lmaj promast 52
CC(C)Cc1nnc(NC(=O)CN2C(=O)c3ccccc3C2=O)s1	none
CC1=CC(=C(C#N)c2nc3ccccc3s2)C=C(C)N1Cc1ccco1	T cruzi inh 64
CCN(CC)CCOC(=O)C1(c2ccccc2)CCCC1	none

Screens (PubChem)
